Experimental data pooled from the literature.
Compare with care: the assays were run in different laboratories.

| SMILES | cell line | observed | action | technique | time | IC50 |
| --- | --- | --- | --- | --- | --- | --- |
| COc1cc(Nc2nccc(-c3cnn4nc(OC)ccc34)n2)cc(C(F)(F)F)c1 | COV434 | cell growth or viability | – | ATP luminescence | – | 500 nM |
| COc1cc2c(=O)n(CCN(C)C)c3c4cc5c(cc4ncc3c2cc1OC)OCO5 | RPMI 8402 | cell growth or viability | – | MTT | 96 h | 2 nM |
| O=c1c(O[C@@H]2O[C@H](CO)[C@H](O)[C@H](O)[C@H]2O)c(-c2ccc(O)c(O)c2)oc2cc(O)cc(O)c12 | SW780 | cell growth or viability | – | ATP luminescence | 72 h | 136000 nM |
| CC(C)C[C@H](NC(=O)[C@H](Cc1ccccc1)NC(=O)c1cnccn1)B(O)O | LOU-NH91 | cell growth or viability | – | ATP luminescence | – | 11 nM |
| Cc1ccc2c(c1)c(C(c1ccc(/C=C/C(=O)O)s1)c1cn(C(C)C)c3ccc(C)cc13)cn2C(C)C | LNCaP | cell growth or viability | – | MTT | 48 h | < 3000 nM |
| COc1ccc(-c2nc(OCc3cn(CC(=O)Nc4cccc(OC)c4)nn3)c3ccccc3n2)cc1 | WRL68 | cell growth or viability | – | MTT | 72 h | 82700 nM |
| O=C(O)/C=C/c1ccc(O)cc1 | PaCa-2 | cell growth or viability | – | MTT | – | > 50000 nM |
| Cn1cc(C(c2ccc(/C=C/C(=O)O)s2)c2cn(C)c3ccccc23)c2ccccc21 | LNCaP | cell growth or viability | – | MTT | 48 h | > 20000 nM |
| OC[C@H]1O[C@@H](Oc2cc3c(O)cc(O)cc3[o+]c2-c2ccc(O)c(O)c2)[C@H](O)[C@@H](O)[C@H]1O | SW780 | cell growth or viability | – | ATP luminescence | 72 h | 84500 nM |
| O=C(O)C(c1c[nH]c2ccccc12)c1c[nH]c2ccccc12 | LNCaP | cell growth or viability | – | MTT | 48 h | > 100000 nM |
| CC(=O)c1ccc(N=Nc2c(C(=O)O)cc(O)c(O)c2O)cc1 | PaCa-2 | cell growth or viability | – | MTT | – | 12000 nM |
| CCN(CC)CCCCNc1ncc2cc(-c3cc(OC)cc(OC)c3)c(NC(=O)NC(C)(C)C)nc2n1 | SW780 | cell growth or viability | – | MTT | 5 days | 50 nM |
| CC(=O)OCCC1=CC2C=CC=CC1C2C1CCCCC1=O (stereo not shown) | Jurkat | cell growth or viability | – | flow cytometry | – | 64 nM |
| CC(=O)c1ccc(/N=N/c2cc(/C=C/C(=O)O)ccc2O)cc1 | PaCa-2 | cell growth or viability | – | MTT | – | > 50000 nM |
| COc1ccc(C(=O)O[C@@H]2CN3Cc4c(cc5c(c4OC)OCO5)[C@@]24C=C[C@H](OC)C[C@@H]34)cc1 | MOLT-4 | cell growth or viability | – | WST-1 | – | > 10000 nM |
| COc1cc(N2CCC(N3CCN(C)CC3)CC2)ccc1Nc1ncc(Cl)c(Nc2ccccc2S(=O)(=O)C(C)C)n1 | Rh4 | cell growth or viability | – | – | 72 h | 90 nM |

| SMILES | cell line | observed | action | technique | time | IC50 |
| --- | --- | --- | --- | --- | --- | --- |
| Oc1ccc(C(c2c[nH]c3ccccc23)c2c[nH]c3ccccc23)cc1 | LNCaP | cell growth or viability | – | MTT | 48 h | > 100000 nM |
| COc1cccc2c1C(=O)c1c(O)c3c(c(O)c1C2=O)C[C@@](O)(C(=O)CO)C[C@@H]3O[C@H]1C[C@H](N)[C@H](O)[C@H](C)O1 | MIA PaCa-2 | cell growth or viability | – | MTS | 48 h | 49 nM |
| CO[C@@H](C[C@H]1C(C)=CC[C@@H]2[C@]3(C)C[C@H](O[C@@H]4O[C@@H](C)[C@H](OC(=O)c5cccc(O)c5)[C@@H](O[C@@H]5O[C@H](CO)[C@@H](O)[C@H](O)[C@H]5NC(C)=O)[C@H]4O)[C@@H](O)C(C)(C)[C@H]3CC[C@]21C)[C@H](N)C(=O)O | LN-229 | cell growth or viability | – | ATP luminescence | 6 days | 130 nM |
| c1ccc(CNCc2cc3c(-c4ccccc4)n[nH]c3c(Nc3ccccc3)n2)cc1 | MIA PaCa-2 | cell growth or viability | – | MTS | 48 h | 2600 nM |
| O=C(O)c1ccc(C(c2c[nH]c3ccccc23)c2c[nH]c3ccccc23)cc1 | LNCaP | cell growth or viability | – | MTT | 48 h | 21000 nM |
| CC(C)(C)OC(=O)NCCOc1cc(NC(=O)c2cnccn2)c2ncccc2c1 | MIA PaCa-2 | cell growth or viability | – | MTT | 72 h | < 1000 nM |
| CCOc1cc(OCC)cc(C(=O)O[C@@H]2CN3Cc4c(cc5c(c4OC)OCO5)[C@@]24C=C[C@H](OC)C[C@@H]34)c1 | MOLT-4 | cell growth or viability | – | WST-1 | – | 7600 nM |
| Cc1[nH]c(/C=C2\C(=O)Nc3ccc(S(=O)(=O)N(C)c4cccc(Cl)c4)cc32)c(C)c1C(=O)N1CCN(C)CC1 | Rh4 | cell growth or viability | – | – | 72 h | 2210 nM |
| CCCCC1=CC2C=CC=CC1C2C1CCCCC1=O (stereo not shown) | Jurkat | cell growth or viability | – | flow cytometry | – | 37 nM |
| O=c1c(O)c(-c2cc(O)c(O)c(O)c2)oc2cc(O)cc(O)c12 | SW780 | cell growth or viability | – | ATP luminescence | 72 h | 20900 nM |
| C[C@H](Nc1ncnc2nc[nH]c12)c1cc2cccc(Cl)c2c(=O)n1-c1ccccc1 | CD4+ T | lymphocyte proliferation | inhibitor | – | – | 100 nM |
| O=c1c(O)c(-c2ccc(O)c(O)c2)oc2cc(O)cc(O)c12 | SW780 | cell growth or viability | – | ATP luminescence | 72 h | 43400 nM |
| N#CCCCC1=CC2C=CC=CC1C2C1CCCCC1=O (stereo not shown) | Jurkat | cell growth or viability | – | flow cytometry | – | 69 nM |
| C[C@@H](Oc1cc(-c2cnn(C3CCNCC3)c2)cnc1N)c1c(Cl)ccc(F)c1Cl | Rh4 | cell growth or viability | – | – | 72 h | 580 nM |
| O=C(O)c1cc(O)c(O)c(O)c1 | PaCa-2 | cell growth or viability | – | MTT | – | 17500 nM |
